Source: ChEMBL document CHEMBL1122098, “2-Amino-4,7-dimethoxyindan derivatives: synthesis and assessment of dopaminergic and cardiovascular actions” (1982)

Legend:
Format in all cases: functional
[1] = tested on: Felis catus; assay: Tested for the percent change in blood pressure after administration in cat
Method in brief: (§1)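 Cats 2-4 kg, either sex, anesthetized with pentobarbital sodium 30 mg/kg ip, pretreated with atropine sulfate 0.2 mg/kg iv. Compounds in saline given as iv bolus via femoral catheter. Blood pressure and heart rate recorded. Right cardioaccelerator nerve stimulated at 2 Hz, 5-ms pulses, 20–25 V supramaximal; inhibition of the positive chronotropic response measured, with ED50 calculated. Haloperidol 100 µg/kg iv given beforehand for blockade.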

[2] = tested on: Felis catus; assay: Tested for the change in heart rate after administration in cat; method in brief: as §1
[3] = species on record: Felis catus; assay: Tested for the inhibition of cardioaccelerator nerves in cat; conditions: read-out: ID50 (the source's name); method in brief: as §1
[4] = species on record: Rattus norvegicus; assay: Tested for the alteration in rat CNS transmitter synthesis by […] of 5-HTP from olfactory tubercle; set-up: concentration or dose not given beside the values
Method in brief: (§2)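 Rat in vivo synthesis-index model (Carlsson): test compound 4.0 mg/kg sc given 30 min before GBL 750 mg/kg ip in distilled water; apomorphine 4.0 mg/kg sc 5 min before GBL. Five min after GBL, NSD 1015 100 mg/kg ip in saline; decapitation 30 min later. Dopa in caudate nucleus and 5-HTP in olfactory tubercle measured, expressed as percent of saline+GBL control; p < 0.05 criterion.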

[5] = species on record: Rattus norvegicus; assay: Tested for the alteration in rat CNS transmitter synthesis by […] of Dopa from caudate nucleus; set-up: concentration or dose not given beside the values; method in brief: as §2
[6] = Tested for the ratio between rat rotation and the potency to apomorphine
Method in brief: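 Rats with unilateral substantia nigra 6-hydroxydopamine lesions (6 µg in 3 µl). HCl salts in saline given sc, screened at 2 mg/kg; contralateral turns recorded automatically for at least 1 h as turns per hour. Dose-response curves used 4-5 animals; potency ratio to apomorphine with 95% CI calculated over 60 min after dosing.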

Row | SMILES | BP change [1] | HR [2] | ED50 [3] | Control [4] | Control [5] | Ratio [6]
1 | COc1ccc(OC)c2c1CC(NC(C)C)C2 | 3.8% | 0 beats min-1 | 1.1 µmol/kg | – | – | –
2 | CNC1Cc2c(OC)ccc(OC)c2C1 | 28.1% | 2.5 beats min-1 | 1.23 µmol/kg | 94.7% | 67.9% | 8.2
3 | COc1ccc(OC)c2c1CC(N)C2 | 6.3% | 0 beats min-1 | 1.55 µmol/kg | 109.7% | 94% | 8.7
4 | CCCN(CCC)C1Cc2c(OC)ccc(OC)c2C1 | -16.6% | -6.4 beats min-1 | 0.107 µmol/kg | 51.5% | 31.8% | 0.13
5 | COc1ccc(OC)c2c1CC(N(C)C)C2 | 51.8% | 3.2 beats min-1 | 1.16 µmol/kg | – | – | 0.019
6 | CCCNC1Cc2c(OC)ccc(OC)c2C1 | 0.7% | -3.2 beats min-1 | 1.1 µmol/kg | 104.7% | 79.1% | 7.4
7 | CN1CCc2cccc3c2[C@H]1Cc1ccc(O)c(O)c1-3 [APOMORPHINE] | – | – | 0.103 µmol/kg | – | 18.3% | 1
8 | CNC1CCc2c(OC)ccc(OC)c2C1 (configuration not stated) | – | – | – | 33.2% | 103.8% | 3.9
